The values that follow come from ChEMBL document CHEMBL2046350, “Bahamaolides A and B, antifungal polyene polyol macrolides from the marine actinomycete Streptomyces sp” (J Nat Prod, 2012).

SMILES strings stand for the structures. In brackets after ≈: the same amount, converted by molar mass. Activity calls are given as the source filed them.

For test [1], the system named is Candida albicans. The test can be described thus: Antifungal activity against Candida albicans ATCC 10231 after 48 to 72 hrs. The format is functional. In outline:
(§1)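 Candida albicans grown in YPD (1% yeast extract, 2% peptone, 2% dextrose) 48 h at 28 °C, harvested, washed twice with water; moulds grown on potato dextrose agar 2 weeks at 28 °C, spores washed and resuspended in PDB. Broth microdilution in PDB (10⁴ cells/mL) with compound added in 5% DMSO (0.5% DMSO solvent control); 28 °C, 48–72 h; MIC = lowest concentration inhibiting growth.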

In a further test the test system is Salmonella typhimurium. Description: Antibacterial activity against Salmonella typhimurium ATCC 14028. The format is functional, organism-based. The following applies: Salmonella enterica subsp. enterica serovar Typhimurium.
Another test relates to A549. Description: Cytotoxicity against human A549 cells at 100 ug/ml. The format is functional, cell-based.
A further test has as its system Trichophyton rubrum. Description: Antifungal activity against Trichophyton rubrum IFO 9185 after 48 to 72 hrs. The format is functional. The method, boiled down:
as §1

Another test deals with HCT-116. The test can be described thus: Cytotoxicity against human HCT116 cells at 100 ug/ml. The format is functional, cell-based.
The next test has as its system Aspergillus fumigatus. The test can be described thus: Antifungal activity against Aspergillus fumigatus HIC 6094 after 48 to 72 hrs. The format is functional. The method, boiled down: as §1
A further test relates to SK-HEP1. Description: Cytotoxicity against human SKHEP1 cells at 100 ug/ml. The format is functional, cell-based.
The next test concerns Proteus vulgaris. The test can be described thus: Antibacterial activity against Proteus vulgaris ATCC 3851. The format is functional, organism-based.
The nature of test [2]: Inhibition of candida albicans ICL assessed as formation of glyoxylate phenylhydrazone after 30 mins by Dixon and Kornberg's method.
A further test relates to Escherichia coli. The test can be described thus: Antibacterial activity against Escherichia coli ATCC 35270. The format is functional, organism-based.
Another test has as its system Bacillus subtilis. Description: Antibacterial activity against Bacillus subtilis ATCC 6633. The format is functional, organism-based.
The subject of the next test is Staphylococcus aureus. Description: Antibacterial activity against Staphylococcus aureus ATCC 6538p. The format is functional, organism-based.
In the next test the test system is MDA-MB-231. Description: Cytotoxicity against human MDA-MB-231 cells at 100 ug/ml. The format is functional, cell-based.
The test system of test [3] is Trichophyton mentagrophytes. Description: Antifungal activity against Trichophyton mentagrophytes IFO4 0996 after 48 to 72 hrs. The format is functional. The method, boiled down: as §1
A further test has as its system Micrococcus luteus. Description: Antibacterial activity against Micrococcus luteus IFO 12708. The format is functional, organism-based.
Test [4] concerns Candida albicans. Description: Inhibition of candida albicans ICL assessed as formation of glyoxylate phenylhydrazone at 100 ug/ml after 30 mins by Dixon and Kornberg's method.

As usually defined, the IC50 is the concentration needed to halve the response being measured. As to `CC(C)[C@@H]1OC(=O)/C=C/C=C/C=C/C=C/C=C/C=C\C[C@@H](O)C[C@H](O)C[C@H](O)C[C@H](O)C[C@@H](O)C[C@H](O)C[C@@H](O)C[C@@H](O)C[C@@H](O)CC[C@@H]1C` [BAHAMAOLIDE B], the outcome with Candida albicans [1], with Salmonella typhimurium, in the test with A549, with Trichophyton rubrum, with HCT-116 and in the test on Aspergillus fumigatus was inactive. In addition, the outcome in the test on SK-HEP1, in the test with Proteus vulgaris, in the test with Escherichia coli, with Bacillus subtilis, with Staphylococcus aureus and with MDA-MB-231 was inactive. In addition, the result (in test [3]; in the test with Micrococcus luteus) was inactive. Also, in [2], the IC50 is 127 µM.

Usually MIC stands for the smallest concentration in the dilution series that meets the test's criterion for growth inhibition. Read a low MIC as a more susceptible organism. Turning to `CC(C)[C@@H]1OC(=O)/C=C/C=C/C=C/C=C/C=C/C=C/C[C@@H](O)C[C@H](O)C[C@H](O)C[C@H](O)C[C@@H](O)C[C@H](O)C[C@@H](O)C[C@@H](O)C[C@@H](O)CC[C@@H]1C` [BAHAMAOLIDE A], the minimum inhibitory concentration (MIC) (against Candida albicans [1]; in the test on Trichophyton rubrum; against Aspergillus fumigatus; in test [3]) was 12.5 µg/mL (≈ 17.6 µM) each time. In addition, the outcome in the test with Salmonella typhimurium, in the test with A549, in the test with HCT-116, in the test with SK-HEP1, with Proteus vulgaris and with Escherichia coli was inactive. The result in the test with Bacillus subtilis, in the test on Staphylococcus aureus, with MDA-MB-231 and in the test with Micrococcus luteus was inactive. Also, in [2], the IC50 worked out at 10.8 µM.

For the compound `C[C@@H]1[C@H](O)[C@@H](C)/C=C/C=C/C=C/C=C/C=C/C=C/C=C/[C@H](O[C@@H]2O[C@H](C)[C@@H](O)[C@H](N)[C@@H]2O)C[C@@H]2O[C@](O)(C[C@@H](O)C[C@@H](O)[C@H](O)CC[C@@H](O)C[C@@H](O)CC(=O)O[C@H]1C)C[C@H](O)[C@H]2C(=O)O`, in the test with Candida albicans [4], the inhibition result is “inactive”.
